# Reference: ChEMBL document CHEMBL4017535 (J Med Chem, 2017)
# Columns and labels:
# Liver [1] = assay: Unbound intrinsic clearance in mouse liver microsomes; type: ADME, microsome
# Method in brief: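 Liver microsome stability is expressed as unbound intrinsic clearance, Cl_int,u, in L/hr/kg. Dextromethorphan served as the in-house low-clearance reference control and verapamil as the high-clearance reference control.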
# Liver [2] = assay: Unbound intrinsic clearance in rat liver microsomes at 10 uM preincubated for 5 mins followed by NADPH addition measured after 60 mins by HPLC-UV-MS analysis; type: ADME, microsome; conditions: 1 h
# Mus musculus [3] = assay: Plasma unbound clearance in mouse at 3 mg/kg, iv; type: ADME, organism-based; conditions: in vivo
# Method in brief: (§1)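 Mouse PK: 3 mg/kg IV and 10 mg/kg PO. Clearance is expressed unbound, Cl_p,u in L/hr/kg. AUC is unbound, in µM*hr. FaFg is computed as F/(1-Clp/Qh), with mouse liver blood flow Qh 5.2 L/hr/kg. Unbound plasma fraction was measured separately.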
# Mus musculus [4] = assay: Unbound AUC in mouse at 10 mg/kg, po; type: ADME, organism-based; conditions: in vivo; method in brief: as §1
# Rattus norvegicus = assay: Oral absorption in rat at 1 mg/kg; type: ADME, organism-based; conditions: in vivo
# Method in brief: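 Oral absorption is expressed as FaFg, calculated as F/(1-Clp/Qh). Liver blood flow (Qh) was 5.2 L/hr/kg for mouse and 3.8 L/hr/kg for rat. Mouse dosing was 3 mg/kg IV and 10 mg/kg PO; rat dosing was 1 mg/kg IV and PO.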
# [5] = Oral bioavailability in mouse at 10 mg/kg; type: ADME, organism-based; conditions: in vivo; method in brief: as §1
# [6] = Oral bioavailability in rat at 1 mg/kg; type: ADME, organism-based; conditions: in vivo
# Method in brief: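 In rats, 1 mg/kg was given by both IV and PO routes. IV clearance is unbound (Cl_p,u, L/hr/kg). FaFg is taken as F/(1-Clp/Qh), using rat Qh 3.8 L/hr/kg. Unbound plasma fraction was determined in rat plasma.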
# [7] = Fraction unbound in rat plasma at 1 uM after 4 hrs by LC-MS/MS method; type: ADME, cell-free
# [8] = Intrinsic clearance in human liver microsomes at 10 uM preincubated for 5 mins followed by NADPH addition measured after 60 mins by HPLC-UV-MS analysis; type: ADME, microsome; conditions: read-out: CLH
# [9] = Intrinsic clearance in rat hepatocytes; type: ADME, cell-based, Hepatocyte; conditions: read-out: CLH (converted)
# [10] = Intrinsic clearance in dog hepatocytes; type: ADME, cell-based, Canis lupus familiaris, Hepatocyte; conditions: read-out: CLH (converted)
# [11] = Intrinsic clearance in monkey hepatocytes; type: ADME, cell-based, Macaca mulatta, Hepatocyte; conditions: rhesus monkey, read-out: CLH (converted)
# [12] = Plasma clearance in mouse at 3 mg/kg, iv; type: ADME, organism-based
# [13] = Plasma clearance in iv dosed dog; type: ADME, organism-based, Canis lupus familiaris
# [14] = Oral bioavailability in human at 1 mg; type: ADME, organism-based; conditions: in vivo
# Method in brief: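 Human F (%) was estimated from observed F in preclinical species. It accompanies a clinical 1 mg oral dose given to cancer patients (n = 3).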
# [15] = Half life in rat at 1 mg/kg, po; type: ADME, organism-based; conditions: in vivo
# [16] = Apparent oral plasma clearance in human at 1 mg; type: ADME
# Method in brief: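 Clinical PK in subjects with cancer after a single 1 mg oral dose, n = 3. Apparent clearance was reported as PO CLp/F in L/hr.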
# [17] = target: Bromodomain-containing protein 3 (Homo sapiens, UniProt Q15059); assay: Binding affinity to BRD3 BD1 to BD2 (P24 to A416 residues) (unknown origin)
# Chain of Bromodomain-containing protein 3 (Q15059 whole entry, the tested form may be a part): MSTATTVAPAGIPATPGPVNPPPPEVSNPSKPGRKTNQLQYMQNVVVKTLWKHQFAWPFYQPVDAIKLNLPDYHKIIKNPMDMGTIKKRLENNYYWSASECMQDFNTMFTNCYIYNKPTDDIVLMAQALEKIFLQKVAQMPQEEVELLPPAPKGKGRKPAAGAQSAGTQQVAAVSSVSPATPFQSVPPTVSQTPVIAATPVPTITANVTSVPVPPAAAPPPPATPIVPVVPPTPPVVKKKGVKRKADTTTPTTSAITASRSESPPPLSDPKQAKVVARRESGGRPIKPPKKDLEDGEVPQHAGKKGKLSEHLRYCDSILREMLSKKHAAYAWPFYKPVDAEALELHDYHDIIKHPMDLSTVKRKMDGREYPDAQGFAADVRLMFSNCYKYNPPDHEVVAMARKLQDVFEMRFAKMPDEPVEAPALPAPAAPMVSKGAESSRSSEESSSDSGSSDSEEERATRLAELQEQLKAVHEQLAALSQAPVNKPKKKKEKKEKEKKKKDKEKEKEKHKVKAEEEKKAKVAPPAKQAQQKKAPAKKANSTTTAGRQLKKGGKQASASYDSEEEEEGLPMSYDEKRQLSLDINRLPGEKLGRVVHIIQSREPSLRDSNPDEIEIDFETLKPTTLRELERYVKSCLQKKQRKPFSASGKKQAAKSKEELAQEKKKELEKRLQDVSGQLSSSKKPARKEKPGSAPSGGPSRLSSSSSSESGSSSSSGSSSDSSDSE
# [18] = target: Bromodomain-containing protein 4 (Homo sapiens, UniProt O60885); assay: Binding affinity to N-terminal His6-tagged human BRD4 BD1 to BD2 (K57 to K550 residues) by isothermal titration calorimetry
# [19] = target: Bromodomain testis-specific protein (Homo sapiens, UniProt Q58F21); assay: Binding affinity to BRDT BD1 to BD2 (N21 to P380 residues) (unknown origin)
# [20] = target: Histone acetyltransferase KAT2B (Homo sapiens, UniProt Q92831); assay: Binding affinity to human PCAF (G715 to D831 residues) expressed in mammalian expression system by BROMOscan assay
# Chain of Histone acetyltransferase KAT2B (Q92831 whole entry, the tested form may be a part): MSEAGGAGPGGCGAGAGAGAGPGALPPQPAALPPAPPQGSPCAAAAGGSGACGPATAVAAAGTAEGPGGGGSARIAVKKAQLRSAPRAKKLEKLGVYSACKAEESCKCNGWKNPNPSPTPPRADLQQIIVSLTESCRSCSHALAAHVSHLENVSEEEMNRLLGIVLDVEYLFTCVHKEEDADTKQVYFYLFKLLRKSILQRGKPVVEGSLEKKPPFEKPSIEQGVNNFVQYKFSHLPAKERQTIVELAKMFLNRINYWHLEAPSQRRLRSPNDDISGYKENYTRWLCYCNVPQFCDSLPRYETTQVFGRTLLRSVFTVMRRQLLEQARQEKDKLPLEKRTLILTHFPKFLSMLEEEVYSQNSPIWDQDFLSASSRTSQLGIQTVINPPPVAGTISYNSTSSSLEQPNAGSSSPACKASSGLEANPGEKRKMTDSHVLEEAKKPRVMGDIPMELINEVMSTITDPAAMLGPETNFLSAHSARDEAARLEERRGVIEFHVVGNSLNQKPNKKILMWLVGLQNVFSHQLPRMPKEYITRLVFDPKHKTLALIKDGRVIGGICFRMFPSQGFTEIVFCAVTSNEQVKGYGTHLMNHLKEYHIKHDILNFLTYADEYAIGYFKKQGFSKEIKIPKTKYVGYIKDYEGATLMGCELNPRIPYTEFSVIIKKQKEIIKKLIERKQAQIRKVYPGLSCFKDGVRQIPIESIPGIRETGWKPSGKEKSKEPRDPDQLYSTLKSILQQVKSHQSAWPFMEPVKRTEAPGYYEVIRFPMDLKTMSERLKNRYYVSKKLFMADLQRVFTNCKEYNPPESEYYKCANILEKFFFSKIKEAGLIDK
# [21] = target: SWI/SNF-related matrix-associated actin-dependent regulator of chromatin subfamily A member 4 (Homo sapiens, UniProt P51532); assay: Binding affinity to human SMARCA4 (A1448 to S1575 residues) expressed in bacterial expression system by BROMOscan assay
# [22] = target: Transcription intermediary factor 1-alpha (Homo sapiens, UniProt O15164); assay: Binding affinity to human TRIM24 (PHD, Bromo) (P790 to P977 residues) expressed in bacterial expression system by BROMOscan assay
# [23] = target: Transcription initiation factor TFIID subunit 1-like (Homo sapiens, UniProt Q8IZX4); assay: Binding affinity to human TAF1L (2) (Q1523 to D1654 residues) expressed in bacterial expression system by BROMOscan assay
# [24] = target: Bromodomain-containing protein 8 (Homo sapiens, UniProt Q9H0E9); assay: Binding affinity to human BRD8 (1) (S700 to F854 residues) expressed in mammalian expression system by BROMOscan assay
# [25] = target: Bromodomain adjacent to zinc finger domain protein 2A (Homo sapiens, UniProt Q9UIF9); assay: Binding affinity to human BAZ2A (M1792 to L1905 residues) expressed in bacterial expression system by BROMOscan assay
# [26] = target: Bromodomain adjacent to zinc finger domain protein 2B (Homo sapiens, UniProt Q9UIF8); assay: Binding affinity to human BAZ2B (S2054 to S2168 residues) expressed in bacterial expression system by BROMOscan assay
# Chain of Bromodomain adjacent to zinc finger domain protein 2B (Q9UIF8 whole entry, the tested form may be a part): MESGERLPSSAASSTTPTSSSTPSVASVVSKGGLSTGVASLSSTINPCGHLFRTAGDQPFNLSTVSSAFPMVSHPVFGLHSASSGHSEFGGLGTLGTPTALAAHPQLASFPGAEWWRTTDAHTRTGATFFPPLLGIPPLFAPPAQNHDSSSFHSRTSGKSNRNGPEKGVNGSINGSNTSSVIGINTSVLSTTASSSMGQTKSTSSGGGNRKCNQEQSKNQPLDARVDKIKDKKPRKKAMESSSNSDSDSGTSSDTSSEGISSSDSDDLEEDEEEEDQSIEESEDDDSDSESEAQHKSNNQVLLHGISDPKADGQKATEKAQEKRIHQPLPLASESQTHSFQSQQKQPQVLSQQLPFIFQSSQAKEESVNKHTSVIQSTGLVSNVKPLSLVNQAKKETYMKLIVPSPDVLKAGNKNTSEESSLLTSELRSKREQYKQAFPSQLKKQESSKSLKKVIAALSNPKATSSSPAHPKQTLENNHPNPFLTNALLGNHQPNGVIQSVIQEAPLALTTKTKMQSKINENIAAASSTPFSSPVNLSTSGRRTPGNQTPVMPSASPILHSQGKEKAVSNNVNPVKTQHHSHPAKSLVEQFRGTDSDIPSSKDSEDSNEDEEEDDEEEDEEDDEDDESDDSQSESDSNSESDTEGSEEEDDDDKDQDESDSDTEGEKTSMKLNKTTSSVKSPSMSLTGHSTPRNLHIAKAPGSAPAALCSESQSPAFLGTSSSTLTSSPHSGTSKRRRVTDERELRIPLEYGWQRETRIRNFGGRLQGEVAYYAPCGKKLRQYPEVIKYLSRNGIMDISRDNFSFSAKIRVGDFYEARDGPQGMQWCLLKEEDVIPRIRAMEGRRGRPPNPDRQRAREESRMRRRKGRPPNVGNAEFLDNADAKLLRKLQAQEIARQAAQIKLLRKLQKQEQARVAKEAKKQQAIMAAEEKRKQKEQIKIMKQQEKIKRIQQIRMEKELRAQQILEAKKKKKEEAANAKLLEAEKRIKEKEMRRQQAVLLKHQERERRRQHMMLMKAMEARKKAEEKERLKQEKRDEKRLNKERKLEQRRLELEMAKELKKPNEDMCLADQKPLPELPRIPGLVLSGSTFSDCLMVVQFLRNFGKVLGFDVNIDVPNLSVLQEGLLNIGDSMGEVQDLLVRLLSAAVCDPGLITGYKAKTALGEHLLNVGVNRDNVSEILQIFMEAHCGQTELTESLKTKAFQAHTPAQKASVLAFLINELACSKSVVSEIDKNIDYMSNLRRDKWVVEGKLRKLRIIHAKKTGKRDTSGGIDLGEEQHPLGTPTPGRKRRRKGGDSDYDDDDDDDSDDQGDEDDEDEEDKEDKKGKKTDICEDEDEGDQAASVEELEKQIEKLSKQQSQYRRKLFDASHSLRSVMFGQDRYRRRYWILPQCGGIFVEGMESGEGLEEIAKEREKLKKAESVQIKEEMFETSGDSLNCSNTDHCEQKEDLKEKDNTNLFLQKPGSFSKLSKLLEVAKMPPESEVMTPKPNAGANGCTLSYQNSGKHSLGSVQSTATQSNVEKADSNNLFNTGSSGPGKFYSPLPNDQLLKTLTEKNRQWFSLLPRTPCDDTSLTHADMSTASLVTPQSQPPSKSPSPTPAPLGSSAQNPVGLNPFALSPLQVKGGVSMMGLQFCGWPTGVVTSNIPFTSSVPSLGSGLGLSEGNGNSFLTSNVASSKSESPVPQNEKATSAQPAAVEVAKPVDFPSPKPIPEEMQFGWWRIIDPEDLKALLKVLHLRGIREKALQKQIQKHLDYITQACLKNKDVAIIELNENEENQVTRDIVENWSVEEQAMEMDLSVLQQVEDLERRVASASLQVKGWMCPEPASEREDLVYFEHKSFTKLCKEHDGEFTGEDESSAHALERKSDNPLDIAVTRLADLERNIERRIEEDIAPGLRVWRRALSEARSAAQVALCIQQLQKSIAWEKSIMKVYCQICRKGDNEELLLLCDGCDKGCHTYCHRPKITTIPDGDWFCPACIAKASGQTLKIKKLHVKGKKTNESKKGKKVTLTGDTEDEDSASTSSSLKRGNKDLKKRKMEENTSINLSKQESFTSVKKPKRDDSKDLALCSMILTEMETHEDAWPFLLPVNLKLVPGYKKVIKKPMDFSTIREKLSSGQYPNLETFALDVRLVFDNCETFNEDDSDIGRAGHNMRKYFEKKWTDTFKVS
# [27] = target: Bromodomain and PHD finger-containing protein 3 (Homo sapiens, UniProt Q9ULD4); assay: Binding affinity to human BRPF3 (E588 to G701 residues) expressed in bacterial expression system by BROMOscan assay
# Protein polybromo-1 = Protein polybromo-1 (Homo sapiens, UniProt Q86U86); assay: Binding affinity to human PBRM1 bromodomain-2 (S178 to E291 residues) expressed in bacterial expression system by BROMOscan assay
# [28] = target: E3 ubiquitin-protein ligase TRIM33 (Homo sapiens, UniProt Q9UPN9); assay: Binding affinity to human TRIM33 (PHD, Bromo) (D882 to A1087 residues) expressed in bacterial expression system by BROMOscan assay
# Chain of E3 ubiquitin-protein ligase TRIM33 (Q9UPN9 whole entry, the tested form may be a part): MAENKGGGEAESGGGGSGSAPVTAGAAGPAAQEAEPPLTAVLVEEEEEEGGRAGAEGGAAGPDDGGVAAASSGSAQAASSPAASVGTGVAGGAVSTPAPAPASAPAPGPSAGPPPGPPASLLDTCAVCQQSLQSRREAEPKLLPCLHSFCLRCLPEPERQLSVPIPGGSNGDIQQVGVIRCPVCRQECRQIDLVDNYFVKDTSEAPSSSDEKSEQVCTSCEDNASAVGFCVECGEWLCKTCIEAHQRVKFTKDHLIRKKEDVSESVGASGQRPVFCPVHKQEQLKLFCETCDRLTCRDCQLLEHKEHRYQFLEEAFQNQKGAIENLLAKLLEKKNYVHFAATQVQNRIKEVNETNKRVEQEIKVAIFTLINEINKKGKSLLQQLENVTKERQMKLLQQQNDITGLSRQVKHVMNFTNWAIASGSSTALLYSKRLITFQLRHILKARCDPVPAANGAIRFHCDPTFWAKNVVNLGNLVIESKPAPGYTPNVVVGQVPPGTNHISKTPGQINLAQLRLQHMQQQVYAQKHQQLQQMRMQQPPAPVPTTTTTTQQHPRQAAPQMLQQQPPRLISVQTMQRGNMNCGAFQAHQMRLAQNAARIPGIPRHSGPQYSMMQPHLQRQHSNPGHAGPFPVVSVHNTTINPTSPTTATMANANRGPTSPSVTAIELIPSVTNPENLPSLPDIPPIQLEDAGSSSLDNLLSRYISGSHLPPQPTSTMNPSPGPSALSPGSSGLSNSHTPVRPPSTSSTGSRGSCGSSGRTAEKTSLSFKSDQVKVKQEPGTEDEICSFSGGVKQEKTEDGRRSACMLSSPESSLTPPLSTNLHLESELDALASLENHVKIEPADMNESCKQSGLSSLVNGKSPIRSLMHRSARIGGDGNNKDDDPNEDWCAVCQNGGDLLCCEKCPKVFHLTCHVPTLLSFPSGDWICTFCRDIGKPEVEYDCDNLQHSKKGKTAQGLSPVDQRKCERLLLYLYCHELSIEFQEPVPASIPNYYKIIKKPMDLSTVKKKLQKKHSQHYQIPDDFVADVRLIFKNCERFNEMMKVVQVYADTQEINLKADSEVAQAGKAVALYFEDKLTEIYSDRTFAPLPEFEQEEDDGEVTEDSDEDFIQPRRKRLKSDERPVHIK
# [29] = target: Translocator protein (Rattus norvegicus) (UniProt P16257); assay: Displacement of [3H]PK-11195 from peripheral benzodiazepine receptor in rat heart at 10 uM
# Chain of Translocator protein (Rattus norvegicus) (P16257 whole entry, looked up): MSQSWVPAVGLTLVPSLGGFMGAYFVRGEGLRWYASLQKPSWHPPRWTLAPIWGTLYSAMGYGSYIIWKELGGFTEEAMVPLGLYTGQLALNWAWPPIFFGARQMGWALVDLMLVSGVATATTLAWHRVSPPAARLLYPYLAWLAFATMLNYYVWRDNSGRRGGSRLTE
smiles,measurement,setting,value
CCS(=O)(=O)Nc1ccc(Oc2ccc(F)cc2F)c(-c2cn(C)c(=O)c3[nH]ccc23)c1 [MIVEBRESIB],CL free,Liver [1],550 mL/min/kg
same,CL free,Liver [2],< 81.7 mL/min/kg
same,clearance,Mus musculus [3],317 mL/min/kg
same,fAUC,Mus musculus [4],0.63 µM·h
same,FaFg,Rattus norvegicus,0.77
same,bioavailability,[5],68 to 83%
same,bioavailability,[6],65%
same,"fraction unbound at 4 h, 1 µM",[7],0.023
same,CLint scaled at 10 µM,[8],< 25 mL/min/kg
same,CLint scaled,[9],66.7 mL/min/kg
same,CLint scaled,[10],35 mL/min/kg
same,CLint scaled,[11],51.7 mL/min/kg
same,clearance,[12],8.33 mL/min/kg
same,clearance,[13],3.17 mL/min/kg
same,bioavailability,[14],50%
same,half-life,[15],2.6 h
same,CL/F,[16],83.8 mL/min
same,Ki,[17],12.2 nM
same,Kd,[18],< 10 nM
same,Ki,[19],2.2 nM
same,Kd,[20],> 1000 nM
same,Kd,[21],> 1000 nM
same,Kd,[22],> 1000 nM
same,Kd,[23],> 1000 nM
same,Kd,[24],> 1000 nM
same,Kd,[25],> 1000 nM
same,Kd,[26],> 1000 nM
same,Kd,[27],> 1000 nM
same,Kd,Protein polybromo-1,> 1000 nM
same,Kd,[28],> 1000 nM
same,inhibition,[29],86%
